Test results as given in the M2OR odorant receptor database.

Experiments:
Conditions in all cases: stereoisomer not certain
[1] = system: OR1A2 A108G K109N S155N
Procedure, shortened: (§1)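 Whether a receptor–molecule pair is responsive (active) rests on the original authors' judgment that its measured signal was statistically different from baseline. Pairs without that judgment are non-responsive (inactive). Sources used varied assay methods, commonly transient luciferase assays in mammalian cell lines.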

[2] = system: OR1A2 A108G K109N T154A S155N
Procedure, shortened: as §1

[3] = system: OR1A2 A108G K109N T154A
Procedure, shortened: as §1

[4] = system: OR1A2 A108G K109N
Procedure, shortened: as §1

[5] = system: OR1A2 A108G T154A S155N
Procedure, shortened: as §1

[6] = system: OR1A2 A108G
Chain of OR1A2 A108G (as listed by the source, stated change not applied): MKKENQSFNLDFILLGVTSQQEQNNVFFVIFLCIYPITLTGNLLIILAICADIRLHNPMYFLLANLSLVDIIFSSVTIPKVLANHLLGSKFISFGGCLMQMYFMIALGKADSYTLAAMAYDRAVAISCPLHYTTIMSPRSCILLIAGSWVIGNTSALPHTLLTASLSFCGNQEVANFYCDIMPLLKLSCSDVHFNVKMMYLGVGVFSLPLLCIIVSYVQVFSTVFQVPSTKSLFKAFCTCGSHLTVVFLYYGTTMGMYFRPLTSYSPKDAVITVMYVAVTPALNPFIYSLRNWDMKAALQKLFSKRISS
Procedure, shortened: as §1

[7] = system: OR1A2 K109N T154A S155N
Procedure, shortened: as §1

[8] = system: OR1A2 K109N
Chain of OR1A2 K109N (as listed by the source, stated change not applied): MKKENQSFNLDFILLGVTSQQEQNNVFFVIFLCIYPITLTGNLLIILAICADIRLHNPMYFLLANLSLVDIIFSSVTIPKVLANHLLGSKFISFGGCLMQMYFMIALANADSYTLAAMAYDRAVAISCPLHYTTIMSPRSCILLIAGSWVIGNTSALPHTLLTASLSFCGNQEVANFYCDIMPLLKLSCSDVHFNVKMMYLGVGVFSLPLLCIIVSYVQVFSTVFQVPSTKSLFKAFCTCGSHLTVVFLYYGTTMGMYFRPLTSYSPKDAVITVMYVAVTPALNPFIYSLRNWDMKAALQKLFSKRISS
Procedure, shortened: as §1

Measured: odorant receptor agonist call;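 also: active if original authors judged signal statistically different from baseline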

CC(C)=CCCC(C)CCO (stereo not drawn)
active: all assays above
